Test results from ChEMBL document CHEMBL1139503, “Varenicline: an alpha4beta2 nicotinic receptor partial agonist for smoking cessation” (J Med Chem, 2005).

How the values were obtained:
[1] = target: T1, Neuronal acetylcholine receptor; alpha4/beta2 (Homo sapiens) (UniProt P17787+P43681); test: Percent agonist activity relative to 10 uM (-)-nicotine at human nicotinic acetylcholine receptor alpha4-beta2 at 10 uM; format: functional
Method in brief: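 Electrophysiology in Xenopus oocytes expressing human α4β2 nAChR. Compound applied alone at 10 µM. Current compared with the response to 10 µM (-)-nicotine (chosen over EC50 level to limit desensitization) and expressed as percent; N = 3, SEM ≤10%.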

[2] = target: Neuronal acetylcholine receptor subunit alpha-7 (Rattus norvegicus, UniProt Q05941); test: Inhibition of [125I]alpha-bungarotoxin binding to nicotinic acetylcholine receptor alpha-7 subunit in rat GH4C1 cells; format: cell-based, GH4-C1
Chain of Neuronal acetylcholine receptor subunit alpha-7 (Q05941 whole entry): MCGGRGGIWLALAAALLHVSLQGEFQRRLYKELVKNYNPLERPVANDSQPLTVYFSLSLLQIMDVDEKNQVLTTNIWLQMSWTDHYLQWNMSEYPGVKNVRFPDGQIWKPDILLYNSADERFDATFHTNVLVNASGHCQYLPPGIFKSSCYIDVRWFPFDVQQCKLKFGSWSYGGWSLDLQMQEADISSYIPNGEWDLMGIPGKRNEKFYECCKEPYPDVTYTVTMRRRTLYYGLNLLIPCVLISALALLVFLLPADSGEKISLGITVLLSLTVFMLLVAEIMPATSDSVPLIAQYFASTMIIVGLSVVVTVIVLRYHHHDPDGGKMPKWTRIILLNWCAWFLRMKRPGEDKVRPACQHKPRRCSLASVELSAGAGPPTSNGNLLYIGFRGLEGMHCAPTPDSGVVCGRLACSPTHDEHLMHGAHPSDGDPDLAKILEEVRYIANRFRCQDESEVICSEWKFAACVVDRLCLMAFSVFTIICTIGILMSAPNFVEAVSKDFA

[3] = target: T1, Neuronal acetylcholine receptor; alpha4/beta2 (Homo sapiens); test: Percent antagonist activity against 10 uM nicotine at human nicotinic acetylcholine receptor alpha4-beta2 at 10 uM; format: functional
[4] = target: Neuronal acetylcholine receptor; alpha4/beta2 (Rattus norvegicus, UniProt P09483+P12390); test: Inhibition of [3H]nicotine binding to nicotinic acetylcholine receptor alpha4-beta2 of rat cortex
Chain of Neuronal acetylcholine receptor; alpha4/beta2 (P09483 whole entry): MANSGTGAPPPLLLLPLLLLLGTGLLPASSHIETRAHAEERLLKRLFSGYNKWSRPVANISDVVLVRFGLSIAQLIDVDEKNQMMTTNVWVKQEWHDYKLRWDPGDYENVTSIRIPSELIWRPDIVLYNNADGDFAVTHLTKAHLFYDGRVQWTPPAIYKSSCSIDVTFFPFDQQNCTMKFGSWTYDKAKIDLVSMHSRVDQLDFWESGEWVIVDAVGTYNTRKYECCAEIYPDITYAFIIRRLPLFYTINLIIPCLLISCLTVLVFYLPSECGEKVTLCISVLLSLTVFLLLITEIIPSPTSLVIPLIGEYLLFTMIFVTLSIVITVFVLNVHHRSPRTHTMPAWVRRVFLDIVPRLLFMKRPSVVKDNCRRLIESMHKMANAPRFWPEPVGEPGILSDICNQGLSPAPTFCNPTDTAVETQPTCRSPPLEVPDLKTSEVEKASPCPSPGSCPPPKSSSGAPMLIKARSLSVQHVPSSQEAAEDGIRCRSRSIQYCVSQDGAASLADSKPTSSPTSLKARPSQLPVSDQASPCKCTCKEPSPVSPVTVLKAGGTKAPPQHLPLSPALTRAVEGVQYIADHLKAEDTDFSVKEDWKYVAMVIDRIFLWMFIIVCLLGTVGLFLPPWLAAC
Chain of Neuronal acetylcholine receptor; alpha4/beta2 (P12390 whole entry): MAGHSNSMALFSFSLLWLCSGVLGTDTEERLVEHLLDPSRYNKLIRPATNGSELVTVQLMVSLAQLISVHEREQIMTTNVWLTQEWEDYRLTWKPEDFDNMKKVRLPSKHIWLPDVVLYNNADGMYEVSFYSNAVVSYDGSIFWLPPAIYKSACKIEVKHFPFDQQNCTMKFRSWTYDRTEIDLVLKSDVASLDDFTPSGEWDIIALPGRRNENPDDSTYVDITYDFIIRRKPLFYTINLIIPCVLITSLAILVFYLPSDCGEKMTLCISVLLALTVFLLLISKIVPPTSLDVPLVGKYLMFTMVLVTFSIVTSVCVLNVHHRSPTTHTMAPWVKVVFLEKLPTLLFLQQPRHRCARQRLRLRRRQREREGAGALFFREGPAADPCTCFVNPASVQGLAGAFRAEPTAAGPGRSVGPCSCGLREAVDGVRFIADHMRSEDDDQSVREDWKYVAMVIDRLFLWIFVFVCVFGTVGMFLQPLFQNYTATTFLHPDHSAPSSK
Method in brief: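 Radioligand displacement in rat cortex tissue; N = 3 determinations.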

[5] = target: Acetylcholine receptor (Torpedo californica, UniProt P02710+P02712+P02714+P02718); test: Inhibition of [125I]alpha-bungarotoxin binding to nicotinic acetylcholine receptor alpha1 beta gamma delta of electroplax; format: protein-complex assay
Chain of Acetylcholine receptor (P02710 whole entry): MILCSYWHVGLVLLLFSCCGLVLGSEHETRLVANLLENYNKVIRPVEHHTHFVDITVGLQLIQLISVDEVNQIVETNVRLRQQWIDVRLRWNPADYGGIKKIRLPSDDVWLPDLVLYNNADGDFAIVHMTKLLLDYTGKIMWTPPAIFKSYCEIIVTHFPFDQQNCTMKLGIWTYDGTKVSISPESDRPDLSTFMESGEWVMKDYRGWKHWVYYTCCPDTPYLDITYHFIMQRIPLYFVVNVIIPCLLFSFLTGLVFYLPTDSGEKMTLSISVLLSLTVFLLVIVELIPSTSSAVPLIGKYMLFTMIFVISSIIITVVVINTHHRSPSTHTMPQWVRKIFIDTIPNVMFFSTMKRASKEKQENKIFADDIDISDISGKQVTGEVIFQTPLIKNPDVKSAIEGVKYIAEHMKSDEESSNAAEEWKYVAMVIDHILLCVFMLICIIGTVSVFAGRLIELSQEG
Chain of Acetylcholine receptor (P02712 whole entry): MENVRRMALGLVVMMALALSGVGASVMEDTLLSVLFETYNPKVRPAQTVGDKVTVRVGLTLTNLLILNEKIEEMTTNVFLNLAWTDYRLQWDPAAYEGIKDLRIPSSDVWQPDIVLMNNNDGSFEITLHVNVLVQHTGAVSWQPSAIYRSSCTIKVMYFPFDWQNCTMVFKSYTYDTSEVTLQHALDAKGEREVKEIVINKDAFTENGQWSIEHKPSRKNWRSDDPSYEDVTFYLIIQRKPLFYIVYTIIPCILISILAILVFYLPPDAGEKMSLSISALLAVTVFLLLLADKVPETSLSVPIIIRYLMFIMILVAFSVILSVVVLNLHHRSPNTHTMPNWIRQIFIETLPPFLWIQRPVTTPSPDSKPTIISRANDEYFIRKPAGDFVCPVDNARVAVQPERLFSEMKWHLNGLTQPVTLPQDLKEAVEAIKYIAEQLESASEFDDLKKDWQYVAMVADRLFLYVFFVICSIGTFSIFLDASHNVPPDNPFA
Chain of Acetylcholine receptor (P02718 whole entry): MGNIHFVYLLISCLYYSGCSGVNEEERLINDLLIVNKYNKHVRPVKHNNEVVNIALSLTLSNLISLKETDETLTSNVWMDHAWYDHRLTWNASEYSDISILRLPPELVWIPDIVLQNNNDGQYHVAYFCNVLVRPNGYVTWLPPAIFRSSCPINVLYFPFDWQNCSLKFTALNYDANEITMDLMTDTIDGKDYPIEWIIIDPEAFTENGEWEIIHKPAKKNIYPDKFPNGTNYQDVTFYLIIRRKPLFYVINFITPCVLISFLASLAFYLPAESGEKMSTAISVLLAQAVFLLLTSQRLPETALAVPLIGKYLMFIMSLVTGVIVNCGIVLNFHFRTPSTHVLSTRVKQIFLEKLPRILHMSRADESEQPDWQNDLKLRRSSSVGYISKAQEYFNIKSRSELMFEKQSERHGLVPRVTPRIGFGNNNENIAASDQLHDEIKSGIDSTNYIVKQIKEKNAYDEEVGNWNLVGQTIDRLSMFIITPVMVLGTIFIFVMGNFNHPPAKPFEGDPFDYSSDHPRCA
Chain of Acetylcholine receptor (P02714 whole entry): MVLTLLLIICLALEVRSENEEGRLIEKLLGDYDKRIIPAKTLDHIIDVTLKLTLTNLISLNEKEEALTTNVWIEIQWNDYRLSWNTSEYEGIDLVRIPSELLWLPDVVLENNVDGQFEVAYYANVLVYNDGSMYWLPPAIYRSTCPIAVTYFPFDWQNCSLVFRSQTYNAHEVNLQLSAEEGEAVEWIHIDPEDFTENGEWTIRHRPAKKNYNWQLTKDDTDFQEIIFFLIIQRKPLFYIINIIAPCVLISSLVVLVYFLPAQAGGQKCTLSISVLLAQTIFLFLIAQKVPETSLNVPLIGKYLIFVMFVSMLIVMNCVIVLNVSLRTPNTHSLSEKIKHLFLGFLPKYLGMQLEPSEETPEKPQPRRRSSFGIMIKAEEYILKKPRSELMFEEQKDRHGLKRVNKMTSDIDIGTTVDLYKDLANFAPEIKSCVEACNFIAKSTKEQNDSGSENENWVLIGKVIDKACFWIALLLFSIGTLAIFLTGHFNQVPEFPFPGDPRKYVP
Method in brief: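 Competition binding with [125I]-α-bungarotoxin on electroplax membranes; N = 3 determinations.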

[6] = target: Neuronal acetylcholine receptor; alpha3/beta4 (Homo sapiens, UniProt P30926+P32297); test: Inhibition of [3H]epibatidine binding to nicotinic acetylcholine receptor alpha3-beta4 of human IMR32 cells; format: cell-based, IMR-32
Chain of Neuronal acetylcholine receptor; alpha3/beta4 (P30926 whole entry): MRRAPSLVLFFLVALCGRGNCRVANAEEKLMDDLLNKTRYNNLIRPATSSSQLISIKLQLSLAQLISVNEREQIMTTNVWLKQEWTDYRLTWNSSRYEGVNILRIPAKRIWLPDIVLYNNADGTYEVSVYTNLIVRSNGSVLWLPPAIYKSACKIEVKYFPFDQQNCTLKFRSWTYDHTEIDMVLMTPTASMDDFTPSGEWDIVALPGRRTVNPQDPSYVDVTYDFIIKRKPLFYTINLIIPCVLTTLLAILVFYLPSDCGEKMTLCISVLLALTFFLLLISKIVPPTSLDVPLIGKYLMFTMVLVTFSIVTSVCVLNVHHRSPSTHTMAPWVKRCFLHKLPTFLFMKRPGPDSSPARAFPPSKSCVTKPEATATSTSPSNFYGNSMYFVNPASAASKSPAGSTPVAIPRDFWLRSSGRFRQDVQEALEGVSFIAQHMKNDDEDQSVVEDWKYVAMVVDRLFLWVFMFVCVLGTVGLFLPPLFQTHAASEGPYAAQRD
Chain of Neuronal acetylcholine receptor; alpha3/beta4 (P32297 whole entry): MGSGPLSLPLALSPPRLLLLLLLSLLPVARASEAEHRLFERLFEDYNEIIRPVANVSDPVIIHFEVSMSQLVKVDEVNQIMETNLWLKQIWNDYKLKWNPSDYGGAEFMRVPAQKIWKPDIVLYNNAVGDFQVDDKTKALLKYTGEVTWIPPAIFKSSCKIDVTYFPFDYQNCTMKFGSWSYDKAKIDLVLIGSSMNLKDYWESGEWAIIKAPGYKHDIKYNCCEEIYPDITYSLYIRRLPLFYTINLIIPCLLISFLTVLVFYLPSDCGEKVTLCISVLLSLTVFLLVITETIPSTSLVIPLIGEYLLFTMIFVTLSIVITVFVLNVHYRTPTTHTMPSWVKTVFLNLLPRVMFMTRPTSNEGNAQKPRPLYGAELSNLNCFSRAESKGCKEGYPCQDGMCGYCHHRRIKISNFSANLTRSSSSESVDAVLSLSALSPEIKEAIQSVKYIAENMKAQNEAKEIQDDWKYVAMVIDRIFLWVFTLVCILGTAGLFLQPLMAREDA
Method in brief: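 Displacement of [3H]-epibatidine from IMR32 cell preparations; N = 3 determinations.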

| SMILES | Response [1] | Ki [2] | inhibition [3] | Ki [4] | Ki [5] | Ki [6] |
| --- | --- | --- | --- | --- | --- | --- |
| O=c1cccc2n1C[C@@H]1CNC[C@H]2C1 (single isomer, unassigned) [CYTISINICLINE] | 56% | 4200 nM | 30% | 0.17 nM | 250 nM | 840 nM |
| c1ccc2c(c1)C1CNCC2C1 | 0% | > 5000 nM | 35% | 20 nM | 370 nM | 2850 nM |
| CN1CCC[C@H]1c1cccnc1 [NICOTINE] | 100% | – | – | – | 6270 nM | – |
| O=[N+]([O-])c1ccc2c(c1)C1CNCC2C1 (racemic) | 65% | 7340 nM | 20% | 0.75 nM | 690 nM | 210 nM |
| c1cnc2cc3c(cc2n1)[C@@H]1CNC[C@H]3C1 | 68% | 322 nM | 34% | 0.06 nM | 3540 nM | – |
